Source: PubChem BioAssay
TRPC4 act – activators of mouse TRPC4 channel, primary screen, Fluo4 calcium, HEK293 TRPC4beta/mu-opioid cells. AID 2237, 2010. hit rate 0.49% among 310,000. Fluo4 calcium fluorescence; active compounds read high. Short transient receptor potential channel 4 (Mus musculus), Q9QUQ5. B-score at 10 µM;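 active = B-score above 5 SD of library B-scores, and initial fluorescence ratio not above library mean plus 5 SD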;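 note: positive B-score marks a calcium rise read as TRPC4 activation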
Target sequence (Q9QUQ5 whole entry, looked up): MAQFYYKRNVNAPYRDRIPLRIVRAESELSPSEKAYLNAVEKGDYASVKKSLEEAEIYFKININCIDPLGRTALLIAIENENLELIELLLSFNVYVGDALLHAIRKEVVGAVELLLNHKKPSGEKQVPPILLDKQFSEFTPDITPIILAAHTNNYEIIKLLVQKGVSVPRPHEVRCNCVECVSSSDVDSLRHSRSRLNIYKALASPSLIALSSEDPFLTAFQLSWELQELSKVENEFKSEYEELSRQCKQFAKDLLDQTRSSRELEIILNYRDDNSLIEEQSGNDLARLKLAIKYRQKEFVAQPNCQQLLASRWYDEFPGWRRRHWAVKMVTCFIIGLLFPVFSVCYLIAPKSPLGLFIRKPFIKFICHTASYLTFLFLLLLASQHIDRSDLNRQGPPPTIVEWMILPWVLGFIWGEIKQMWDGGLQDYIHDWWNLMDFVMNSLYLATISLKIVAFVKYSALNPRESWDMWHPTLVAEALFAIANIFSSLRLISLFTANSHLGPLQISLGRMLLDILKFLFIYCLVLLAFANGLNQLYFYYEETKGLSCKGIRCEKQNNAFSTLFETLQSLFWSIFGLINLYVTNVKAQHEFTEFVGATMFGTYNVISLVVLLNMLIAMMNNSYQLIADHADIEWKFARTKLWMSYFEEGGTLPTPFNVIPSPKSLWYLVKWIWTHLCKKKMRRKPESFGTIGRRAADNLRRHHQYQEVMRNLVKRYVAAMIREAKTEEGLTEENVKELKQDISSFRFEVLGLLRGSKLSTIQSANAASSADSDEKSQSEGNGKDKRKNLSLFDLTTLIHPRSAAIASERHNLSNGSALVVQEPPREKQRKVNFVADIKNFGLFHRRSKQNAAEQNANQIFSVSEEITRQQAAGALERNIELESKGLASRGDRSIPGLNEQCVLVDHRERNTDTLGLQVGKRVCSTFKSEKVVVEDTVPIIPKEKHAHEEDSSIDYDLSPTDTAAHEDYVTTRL
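system = HEK293 cells stably co-expressing mouse TRPC4beta and mu-opioid receptor | schedule = Fluo4 dye loading 45 min at room temperature, 110 s recording | measure = B-scored integrated calcium fluorescence ratio | signal = Fluo4 calcium-sensitive dye fluorescence, kinetic, 1 Hz baseline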
TRPC4 potent – positive allosteric modulators of TRPC4, primary screen, cell-based, mouse TRPC4beta, HEK293 mu-opioid, Fluo-4 calcium. Short transient receptor potential channel 4 (Mus musculus), Q9QUQ5. B-score at 10 µM. hit rate 0.42% among 310,000. DAMGO EC20, Fluo-4 Ca2+ flux; active compounds read high. AID 2227, 2009;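 active = B-score of calcium response area above 5 SD of library B-scores, with initial fluorescence ratio within 5 SD of library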
TRPC4 inh – inhibitors of mouse TRPC4 channel, primary screen, Fluo4 calcium, HEK293 TRPC4beta/mu-opioid cells. Short transient receptor potential channel 4 (Mus musculus), Q9QUQ5. DAMGO-evoked Fluo4 calcium flux; active compounds read low. B-score at 10 µM. hit rate 0.39% among 300,000;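 active = B-score over 3 SD under the library average, no early fluorescence shift, positive overall ratio signal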
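test system = HEK293 cells with stable TRPC4beta plus mu-opioid receptor expression | detection = Fluo4 Ca2+ flux fluorescence | read-out = integrated fluorescence ratio relative to baseline, converted to per-well B score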
TRPC6 act – mouse TRPC6 channel activators, primary screen, cell-based, HEK293, membrane potential dye. B-score at 10 µM. HEK293-TRPC6 membrane potential dye fluorescence; active compounds read high. hit rate 0.13% among 310,000. Short transient receptor potential channel 6 (Mus musculus), Q61143;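 active = B-score of the integrated fluorescence ratio above library mean plus 3 SD, and starting fluorescence ratio within library mean plus 5 SD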;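 note: higher score means more depolarization so channel activation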
TRPC6 inh – mouse TRPC6 channel inhibitors, primary screen, cell-based, HEK293, membrane potential dye; Short transient receptor potential channel 6 (Mus musculus), Q61143; ACh-evoked depolarization; active compounds read low; B-score at 10 µM; hit rate 1.1% among 310,000;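 active = B-score under library mean minus 3 SD, initial fluorescence not abnormally high, positive integrated signal ratio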;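 note: B-score derived from integrated fluorescence ratio over the kinetic read; more negative B-score means stronger inhibition of depolarization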
TRPC4 spec 2 – second check of whether TRPC6 inhibitors also affect mouse TRPC4. hit rate 42% among 920. HEK293 TRPC4/MOR, membrane potential dye fluorescence; channel activated by saturating DAMGO dose. inhibition, % at 10 µM. AID 2776. shares compounds with TRPC6 inh;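 active = compounds whose fluorescence signal differed from control wells by over 3 SD, either direction, in both duplicate plates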
TRPC4 spec – mouse TRPC4 modulation by TRPC6 hits, confirmation, selectivity assay for TRPC6 inhibitor project, cell-based, HEK293 TRPC4/mu-opioid, membrane potential dye. shares compounds with TRPC6 inh. membrane potential fluorescence. activity change, negative = inhibition, % at 10 µM. hit rate 61% among 920;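 active = rise or fall in signal beyond 3 SD of buffer-only wells in both replicate plates, either sign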;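 note: integrated kinetic ratio of fluorescence range over baseline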
HEK293 MPD ctr 2-1 – nonspecific membrane potential effects, parental HEK293, confirmation, counter-screen for TRPC6 inhibitor project, cell-based, second counter screen | shares compounds with TRPC6 inh | parental HEK293 membrane potential dye fluorescence; maximal acetylcholine challenge after compound addition | signal change vs control, % at 10 µM | hit rate 31% among 920;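 active = membrane potential signal moving either way by over 3 SD of the maximum-effect control, in both duplicate plates, meaning non-specific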
HEK293 MPD ctr-1 – membrane potential modulation in parental HEK293, confirmation, counter-screen for TRPC6 inhibitor project, cell-based | shares compounds with TRPC6 inh | parental HEK293 membrane potential dye fluorescence | membrane potential signal change, % at 10 µM | hit rate 60% among 920 | AID 2780, 2010;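 active = membrane potential signal shifting up or down by more than 3 SD of buffer-only wells, on both duplicate plates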
HEK293 MPD ctr-2 – parental HEK293 membrane potential modulation, confirmation, counter-screen for TRPC6 modulator project, cell-based. shares compounds with TRPC6 inh. membrane potential dye fluorescence. membrane potential signal change, % at 10 µM. hit rate 51% among 2,400. AID 488924, 2010;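 active = membrane potential signal moves up or down beyond 5 SD from buffer-only wells, on both duplicate plates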
HEK293 MPD ctr 2-2 – parental HEK293 nonspecific activity of TRPC6 modulators, second screen. shares compounds with TRPC6 inh. membrane potential dye fluorescence; after compound, maximal acetylcholine stimulation. inhibition, % at 10 µM. hit rate 14% among 2,400. AID 488926;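 active = membrane potential signal drops by more than 5 SD from the mean control signal, in both duplicate plates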
TRPC4/MOR mod – TRPC4 modulation by TRPC6 hit compounds, confirmation, selectivity assay for TRPC6 modulator project, cell-based, HEK293 TRPC4/mu-opioid, membrane potential dye, mouse | shares compounds with TRPC6 inh | membrane potential fluorescence | percent change from control (negative = decrease, positive = increase), % at 10 µM | hit rate 69% among 2,400 | AID 488927, 2010;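 active = membrane potential signal moved up or down beyond 5 SD of buffer control wells, in both duplicate plates, actives on both sides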
TRPC4 ctr inh 2 – mouse TRPC4 off-target activity of TRPC6 modulators, second screen | shares compounds with TRPC6 inh | HEK293 TRPC4/mu-opioid, membrane potential dye fluorescence; stimulated with maximal-effect DAMGO | inhibition, % at 10 µM | hit rate 55% among 2,400 | AID 488928;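 active = drop in membrane potential signal beyond 5 SD of the control wells in both duplicate plates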;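 note: TRPC4 counter screen for TRPC6 hits run under conditions tuned for TRPC6 not TRPC4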
TRPC6 inh conf – mouse TRPC6 channel inhibitors, confirmation, HEK293 cells, membrane potential dye, duplicate; shares compounds with TRPC6 inh; ACh-evoked depolarization; inhibition, % at 10 µM; hit rate 43% among 3,300; AID 488960, 2010;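 active = fluorescence ratio falls more than 5 SD below the full-stimulation control mean, in both duplicate runs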;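 note: integrated fluorescence ratio of peak minus minimum over baseline after agonist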
TRPC6 act confirm – mouse TRPC6 channel activators, confirmation, HEK293 cells, membrane potential dye, duplicate. shares compounds with TRPC6 inh. HEK293-TRPC6 membrane potential dye fluorescence, FDSS. activation, % at 10 µM. hit rate 11% among 2,800. AID 488961, 2010;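 active = ratio signal rise beyond 5 SD above unstimulated control wells' mean, seen in both duplicate runs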
A number is an active result. The list is not random: actives were taken first. Their share in the collection is about 2.3%.

Screening CN(C)/C=C/C(=O)c1ccc(F)cc1F returned TRPC4 act inactive, TRPC4 potent inactive, TRPC4 inh inactive, TRPC6 act inactive and TRPC6 inh inactive.
For Cc1ccc(NS(=O)(=O)c2ccc3c(c2)NC(=O)CCS3)cc1C the results were TRPC4 act inactive, TRPC4 potent inactive, TRPC4 inh inactive, TRPC6 act inactive and TRPC6 inh inactive.
For O=C1CNC(=S)N1Cc1cccc(Cl)c1 the results were TRPC4 act inactive, TRPC4 potent inactive, TRPC4 inh inactive, TRPC6 act inactive, TRPC6 inh -7, TRPC4 spec 2 inactive, TRPC4 spec -12%, HEK293 MPD ctr 2-1 inactive, HEK293 MPD ctr-1 inactive, TRPC6 inh conf inactive and TRPC6 act confirm inactive.
For C=CCc1cc(Cl)ccc1OCCCNC(C)C the results were TRPC4 act inactive, TRPC4 potent inactive, TRPC4 inh inactive, TRPC6 act inactive and TRPC6 inh inactive.
`CC(=O)C1=C(O)C(=O)N(Cc2ccccc2)C1c1ccc(F)cc1` (stereo not drawn) gave TRPC4 act inactive, TRPC4 potent inactive, TRPC4 inh inactive, TRPC6 act inactive and TRPC6 inh inactive.
`OC(CCN1CCCC1)(c1ccccc1)C1CCCCC1` (stereo not drawn) gave TRPC4 act inactive, TRPC4 potent inactive, TRPC4 inh inactive, TRPC6 act inactive, TRPC6 inh -8.2, TRPC4 spec 2 inactive, TRPC4 spec 24%, HEK293 MPD ctr 2-1 -14%, HEK293 MPD ctr-1 15% and TRPC6 inh conf 79%.
COc1ccccc1N1CCN(C(=O)c2cc(-c3ccccc3O)on2)CC1 was read as TRPC4 act inactive, TRPC4 potent inactive, TRPC4 inh inactive, TRPC6 act inactive, TRPC6 inh -5.9, HEK293 MPD ctr-2 inactive, HEK293 MPD ctr 2-2 inactive, TRPC4/MOR mod inactive, TRPC4 ctr inh 2 inactive, TRPC6 inh conf inactive and TRPC6 act confirm inactive.
`COc1ccc(Br)cc1/C(C)=N/NC1=NCCN1` gave TRPC4 act inactive, TRPC4 potent inactive, TRPC4 inh inactive, TRPC6 act inactive and TRPC6 inh inactive.
`CC(O)CN=c1cc(-c2ccccc2)oc2ccc(Cl)cc12` (stereo not drawn) gave TRPC4 act inactive, TRPC4 potent inactive, TRPC4 inh inactive, TRPC6 act inactive, TRPC6 inh -7.3, HEK293 MPD ctr-2 -134%, HEK293 MPD ctr 2-2 inactive, TRPC4/MOR mod -28%, TRPC4 ctr inh 2 37%, TRPC6 inh conf 58% and TRPC6 act confirm inactive.
For CC(=O)C1C(=O)c2c(cccc2[N+](=O)[O-])C1=Nc1ccc(S(N)(=O)=O)cc1 (stereo not drawn) the results were TRPC4 act inactive, TRPC4 potent inactive, TRPC4 inh inactive, TRPC6 act inactive, TRPC6 inh -9.7, HEK293 MPD ctr-2 -250%, HEK293 MPD ctr 2-2 inactive, TRPC4/MOR mod -51%, TRPC4 ctr inh 2 52%, TRPC6 inh conf inactive and TRPC6 act confirm inactive.
`Cc1ccc(OC(C)C(=O)N2CC(=O)Nc3ccccc32)cc1` (stereo not drawn) gave TRPC4 act inactive, TRPC4 potent inactive, TRPC4 inh inactive, TRPC6 act 15, TRPC6 inh inactive, HEK293 MPD ctr-2 inactive, HEK293 MPD ctr 2-2 inactive, TRPC4/MOR mod inactive, TRPC4 ctr inh 2 inactive and TRPC6 act confirm 136%.
Screening OC(CNC1Cc2ccccc2C1)COc1ccc(Cl)cc1 (stereo not drawn) returned TRPC4 act inactive, TRPC4 potent inactive, TRPC4 inh inactive, TRPC6 act inactive and TRPC6 inh inactive.
O=C(NCCCN1CCCC1=O)c1ccc([N+](=O)[O-])s1 was read as TRPC4 act inactive, TRPC4 potent inactive, TRPC4 inh inactive, TRPC6 act inactive and TRPC6 inh inactive.
CCCN(C(=O)c1cc(S(=O)(=O)N2CCCCCC2)ccc1OC)C1CCS(=O)(=O)C1 (stereo not drawn) was read as TRPC4 act inactive, TRPC4 potent inactive, TRPC4 inh inactive, TRPC6 act inactive and TRPC6 inh inactive.
For CCN=C(NCC)SC1CC(=O)N(CCc2ccccc2)C1=O (stereo not drawn) the results were TRPC4 act inactive, TRPC4 potent inactive, TRPC4 inh inactive, TRPC6 act inactive and TRPC6 inh inactive.
Cc1cc(C)c2c(c1)NC(c1cc3c(cc1Br)OCO3)C1CC=CC21 (stereo not drawn) was read as TRPC4 act inactive, TRPC4 potent inactive, TRPC4 inh inactive, TRPC6 act inactive and TRPC6 inh inactive.
